From PubChem
Compounds with a hit are over-represented: about 1.8% of the library has one in this group of screens.
DDE Tn7 FP inh = DD(E)-Tn7 binding inhibition, primary FP screen. inhibition, % at 8.3 µM. FP displacement of FITC-Tn7 peptide from fibrin DD(E); 0% = median of compound wells per plate. AID 720508. P02675. 370,000 tested, 0.13% active;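 active means inhibition above the mean of compounds falling within the control limits plus 3 SD of them, cut at about 14% in these data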
Target sequence (P02675 whole entry, looked up): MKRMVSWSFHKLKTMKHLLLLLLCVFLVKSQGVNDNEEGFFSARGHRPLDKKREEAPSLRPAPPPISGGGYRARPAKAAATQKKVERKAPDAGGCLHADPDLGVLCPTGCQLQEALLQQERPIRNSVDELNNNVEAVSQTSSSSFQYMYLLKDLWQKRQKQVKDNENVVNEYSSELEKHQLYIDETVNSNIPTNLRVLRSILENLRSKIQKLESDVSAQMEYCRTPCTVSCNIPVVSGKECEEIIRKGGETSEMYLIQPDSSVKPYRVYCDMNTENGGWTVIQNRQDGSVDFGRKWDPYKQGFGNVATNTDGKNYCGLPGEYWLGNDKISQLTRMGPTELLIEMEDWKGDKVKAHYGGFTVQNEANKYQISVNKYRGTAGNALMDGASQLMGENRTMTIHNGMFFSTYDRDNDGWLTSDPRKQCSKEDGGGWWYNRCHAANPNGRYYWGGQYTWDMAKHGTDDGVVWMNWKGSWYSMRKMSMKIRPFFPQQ
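Also added: labelled Tn7 tracer, 0.1 µM; Assay system: human fibrin DD(E) protein; Amount: 2 µM fibrin DD(E); Schedule: 10 min compound pre-incubation, 3 h probe incubation at room temperature; Repeats: one replicate per compound; Read-out basis: percent inhibition; Measured by: fluorescence polarization of the labelled Tn7 tracer.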
GRK2 aptamer HTS = human GRK2 inhibition via aptamer displacement. 330,000 tested, 0.59% active. inhibition of aptamer binding, % at 10 µM. P25098. bead flow cytometry, FAM-aptamer displacement from GRK2;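 active means inhibition of aptamer binding above 40%, roughly 3 SD of noise, on plates passing a quality check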;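 further: median bead fluorescence of bound FAM aptamer so fluorescent compounds give negative values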
CAL PDZ FP-1 = human CAL PDZ-peptide interaction inhibition. Q9HD26. purified CAL PDZ, TMR-peptide fluorescence polarization, 1 h. inhibition, % at 20 µM. 330,000 tested, 0.02% active. AID 504414;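 active means highest replicate inhibition of at least 40%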
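Test system: tagged CAL PDZ domain / Buffer or medium: sodium phosphate/NaCl buffer pH 7.4 with TCEP, IgG, Thesit / Reagent: TMR-labelled reporter peptide T*-PRC34 bound in PDZ groove / Compound dosing: single point, 20 µM / Schedule: 1 h incubation at room temperature before polarization reading / Technique: fluorescence polarization (mP) / Benchmarks: unlabelled peptide, DMSO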
CAL PDZ FP-2 = inhibitors of human CAL PDZ peptide binding; Q9HD26; purified CAL PDZ, TMR-peptide fluorescence polarization, 1 h; inhibition, % at 24.9 µM; 300,000 tested, 0.92% active; AID 602252;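 active means mean inhibition of at least 30% with at least half of replicates also reaching 30%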
ARNT TACC3 PPI = ARNT/TACC3 interaction disruption | AlphaScreen His-ARNT PAS-B/GST-TACC3 binding, luminescence; TACC3 fragment carries E629A point mutation | inhibition, % at 9.99 µM | 390,000 tested, 0.66% active | AID 623870;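 active means mean inhibition of replicates at least 50% and at least half of replicates each reaching 50%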
Tn6 DDE FP = inhibitors of Tn6 peptide binding to human fibrin DD(E); P02675; Fibrin DD(E) TRITC-Tn6 fluorescence polarization displacement; inhibition, % at 8.3 µM; 370,000 tested, 0.21% active;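 active means inhibition above a per-campaign cutoff: mean of compounds within control limits plus 3 SD, cut at about 15% in these data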
DDE Tn7 confirm = DD(E)-Tn7 binding inhibition, FP confirmation; shares compounds with DDE Tn7 FP inh; inhibition, % at 8.3 µM; FP displacement of TRITC-Tn7 peptide from DD(E); 0% set at plate's compound-well median; 460 tested, 5% active;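 active means inhibition above the campaign cutoff, the mean of compounds within control limits plus 3 SD, cut at about 14% in these data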;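 further: displacers lower polarization since freed probe rises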
Tn7 DDE ctr = counter-screen hit for Tn7 peptide-fibrin DD(E) binding disruption; shares compounds with DDE Tn7 FP inh; TRITC-Tn7 probe displacement, fluorescence polarization; inhibition, % at 8.3 µM; 460 tested, 3% active; AID 720633;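 active means inhibition above the cutoff, the mean of compounds lying between the control bounds plus 3 SD of those compounds, cut at about 17% in these data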
DDE Tn6 FP ctr = DD(E)-Tn6 binding inhibition, counter-screen; shares compounds with Tn6 DDE FP; Fibrin DD(E), TRITC-Tn6 fluorescence polarization displacement; 0% = median of compound wells, not DMSO; inhibition, % at 8.3 µM; 680 tested, 2% active; AID 720621;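 active means inhibition above the mean of test compounds lying between the control limits plus 3 SD of those, cut at about 14% in these data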
Tn6 DDE conf = DD(E)-Tn6 binding inhibition, FP confirmation; shares compounds with Tn6 DDE FP; FP displacement of TRITC-Tn6 peptide from DD(E); 0% = per-plate median of test wells; inhibition, % at 8.3 µM; 680 tested, 10% active;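 active means inhibition above the mean of compounds lying within the control limits plus 3 SD, cut at about 16% in these data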
A number is an active result; – = inactive; · = no result given; + = active, no number.

SMILES	DDE Tn7 FP inh	GRK2 aptamer HTS	CAL PDZ FP-1	CAL PDZ FP-2	ARNT TACC3 PPI	Tn6 DDE FP	DDE Tn7 confirm	Tn7 DDE ctr	DDE Tn6 FP ctr	Tn6 DDE conf
N#Cc1ccc(-c2ccc([C@H]3[C@@H](CO)N4CCCCN(C(=O)Cc5ccccc5)C[C@H]34)cc2)cc1	·	·	·	·	–	·	·	·	·	·
CCNC(=O)C1OC(n2cnc3c(N)ncnc32)C(O)C1O (centres undefined)	–	–	–	–	–	15.6	·	·	–	–
COc1cccc2c1C(=O)c1c(O)c3c(c(O)c1C2=O)CC(O)(C(C)=NO)CC3OC1CC(N)C(O)C(C)O1 (centres undefined)	20.8	·	–	–	–	+	–	93.2	–	93.2
CN(c1ccc(O)cc1)c1ccc([N+](=O)[O-])c2nonc12	–	·	·	·	·	–	·	·	·	·
O=c1cc(C(F)(F)F)c2cc3c4c(c2o1)CCCN4CCC3	32.9	–	–	–	–	–	–	–	·	·
Nc1ccc2nonc2c1[N+](=O)[O-]	20.0	–	–	·	–	–	–	–	·	·
O=[N+]([O-])c1ccc(N2CCCCCC2)c2nonc12	–	–	–	–	–	84.7	·	·	–	65.6
CCCNC(=O)N1[C@@H]2c3ccc(-c4ccccc4OC)c(=O)n3C[C@H]1[C@H](CO)[C@H]2C(=O)O	·	·	·	·	–	·	·	·	·	·
O=S(=O)(c1ccc2ccccc2c1)N1Cc2cc(Br)ccc2-n2nncc2C1	–	·	·	·	·	–	·	·	·	·
O=[N+]([O-])c1ccc(NCc2ccccc2)c2nonc12	61.1	–	·	·	·	21.3	46.2	27.1	46.2	27.1
CC=Cc1ccc2n(c1=O)C[C@H]1[C@H](CO)[C@@H](C(=O)N(C)C)[C@@H]2N1C (mixture of isomers)	·	·	·	·	–	·	·	·	·	·
COC(=O)[C@H]1[C@H](CO)[C@H]2Cn3c(ccc(-c4ccccc4OC)c3=O)[C@@H]1N2Cc1ccccc1	·	·	·	·	–	·	·	·	·	·
COC(=O)[C@@]1(O)c2c(oc3cccc(O)c3c2=O)C=C[C@H]1O	–	·	·	·	·	–	·	·	·	·
C[n+]1c(-c2ccccc2)c2cc(N)ccc2c2ccc(N)cc21	21.7	–	–	–	47.4	49.1	–	124.4	–	124.4
